Results gathered from unrelated publications.
Lines come from different studies, so protocols differ.
Target: Serine/threonine-protein kinase 17B (STK17B, Homo sapiens, UniProt O94768)
Residues used in one study (O94768 1-372): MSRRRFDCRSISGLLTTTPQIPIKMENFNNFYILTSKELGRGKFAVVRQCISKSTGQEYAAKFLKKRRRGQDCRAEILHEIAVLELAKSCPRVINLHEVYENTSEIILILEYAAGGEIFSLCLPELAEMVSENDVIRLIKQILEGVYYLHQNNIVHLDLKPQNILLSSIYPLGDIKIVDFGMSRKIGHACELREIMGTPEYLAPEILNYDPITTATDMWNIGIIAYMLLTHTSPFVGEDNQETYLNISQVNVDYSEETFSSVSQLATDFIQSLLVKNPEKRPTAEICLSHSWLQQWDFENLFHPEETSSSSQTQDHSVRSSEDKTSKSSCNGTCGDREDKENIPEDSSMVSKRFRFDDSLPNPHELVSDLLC

SMILES	effect on	method	tested at	remaining binding [%]
C[C@@H]1CN(c2cc(-c3n[nH]c4ccc(OC5(C)CC5)cc34)ncn2)C[C@H](C)O1	cell-free assay	competition with immobilised ligand	0.1 µM	96
Cc1cnc(Nc2ccc(C(=O)N3CCC(N4CCCC4)CC3)cc2)nc1-c1cc2ccccc2s1	binding	competition with immobilised ligand	1 µM	0
CCCOc1ccc([C@H]2[C@H](C(=O)O)[C@@H](c3ccc4c(c3)OCO4)CN2CC(=O)Nc2c(CC)cccc2CC)cc1	cell-free assay	competition with immobilised ligand	1 µM	91
N[C@H]1CCN(c2nccc(-c3cnn4ncccc34)n2)C1	binding	–	1 µM	100
C=CC(=O)N1CCC(C(=O)NCC(=O)N2CCN(c3nc(-c4cnc(N)nc4C(F)F)nc(N4CCOCC4)n3)CC2)CC1	binding	competition with immobilised ligand	1 µM	97
CN(CCCC(F)(F)F)c1nccc(-c2cnn3ncccc23)n1	binding	–	1 µM	100
CCN1CCN(Cc2ccc(C(=O)Nc3ccc(C)c(Oc4ccc5c(c4)CC(=O)N5)c3)cc2C(F)(F)F)CC1	binding	competition with immobilised ligand	1 µM	100
O=C(NCC1CCOCC1)c1n[nH]cc1NC(=O)c1c(F)cccc1F	binding	competition with immobilised ligand	1 µM	91
c1cnn2ncc(-c3ccnc(N4CCC45COC5)n3)c2c1	binding	–	1 µM	100
CNC(=O)[C@@H]1CC[C@@H](n2c(-c3ccc4cnccc4c3)nc3ccc(C(=O)NCc4cccc(C(N)=O)c4)cc32)C1	binding	competition with immobilised ligand	1 µM	99
C[C@@H]1CCN(c2nccc(-c3cnn4ncccc34)n2)C1	binding	–	1 µM	100
O=C(c1ccc(Nc2nccc(-c3cc4ccccc4s3)n2)cc1)N1CCC(N2CCCC2)CC1	binding	competition with immobilised ligand	1 µM	0
CN(C)C(=O)Cn1cc(-c2nc(C3(c4ccc(-c5cnc(N)nc5)cc4)CC3)no2)cn1	cell-free assay	competition with immobilised ligand	1 µM	100
O=C(NCCCN1CCOCC1)c1ccc(Nc2nccc(-c3cc4ccccc4s3)n2)cc1	binding	competition with immobilised ligand	1 µM	0
Cn1cc(Cl)c2c(Oc3c(F)cc(Nc4cc(Cl)nc(N)n4)cc3F)ccnc21	cell-free assay	competition with immobilised ligand	0.1 µM	84
COc1cnc(Nc2cccc(S(N)(=O)=O)c2)nc1N1CCN(c2ccccc2)C(=O)C1	binding	competition with immobilised ligand	1 µM	89
C[C@@H]1CN(c2cc(-c3nn(C)c4ccc(OC5(C)CC5)cc34)ncn2)C[C@H](C)O1	cell-free assay	competition with immobilised ligand	1 µM	100
CN(C)c1ncc(F)c(-c2cnn3ncccc23)n1	binding	–	1 µM	87
CCCCN(CCCC)C(=O)CN1C[C@H](c2cc(OC)c3c(c2)OCO3)[C@@H](C(=O)O)[C@@H]1CC(C)(C)CCC	cell-free assay	competition with immobilised ligand	1 µM	100
CN(C)c1nccc(-c2cnc3ncccn23)n1	binding	–	1 µM	100
CC(C)CC(=O)N1CCc2nc(-c3ccc(Br)cc3)nc(N(C)Cc3ccccc3)c2C1	cell-free assay	competition with immobilised ligand	0.1 µM	91
CN(c1nccc(-c2cnn3ncccc23)n1)C1CC1	binding	–	1 µM	100
